Reference: publication PMC6868880 (ACS Omega, 2019)
In brackets after ≈: the same amount, converted by molar mass. Where two headings read alike, the source gives them in different places. Where no end group is shown, it is not given here.

Legend:
Trichophyton rubrum = experiment: MIC, filamentous fungi, Trichophyton rubrum; type: cell-based; conditions: ATCC28189, read-out: MIC Tr
In short: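 T. rubrum ATCC 28189 was grown on potato dextrose agar, and inocula were prepared in RPMI 1640 medium. MIC was determined following CLSI M38-A2 for filamentous fungi.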

Escherichia coli = experiment: MIC determination against bacteria; type: cell-based; conditions: read-out: MIC Ec
Candida albicans [1] = conditions: cited from earlier work
Candida albicans [2] = experiment: MIC, broth microdilution, Candida albicans; type: cell-based; conditions: Table 5; CLSI M27-A3 with modifications, Lambert–Pearson plot; ATCC 24433
In short: (§1)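 Yeasts were precultured in liquid YPD at 37 °C, 70 rpm, for 24 hours. MIC was determined by CLSI M27-A3 broth microdilution, modified for turbidimetric detection. The assay used MOPS-buffered RPMI 1640 without sodium bicarbonate, with cell density read at 600 nm. MIC was derived from a Lambert–Pearson plot of cell density.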

Listeria monocytogenes = experiment: MIC determination, Listeria monocytogenes; type: cell-based; conditions: Table 5; Mueller Hinton broth, CLSI M7A9 with modifications, triplicate; ATCC BAA-679/EGD-e
In short: (§2)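 Bacteria pre-cultured overnight at 37 °C/5% CO2 in culture medium as inoculum. MIC of test peptides determined by broth dilution in Mueller Hinton broth following CLSI M7A9 with modifications for bacteria. All tests run in triplicate.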

Pseudomonas aeruginosa = experiment: MIC determination, Pseudomonas aeruginosa; type: cell-based; conditions: Table 5; Mueller Hinton broth, CLSI M7A9 with modifications, triplicate; ATCC 27853
In short: as §2

human erythrocytes = conditions: cited from earlier work
mammalian cell line = conditions: in vitro; cited from earlier work
rabbit erythrocytes = conditions: cited from earlier work
Candida parapsilosis = experiment: MIC, broth microdilution, Candida parapsilosis; type: cell-based; conditions: Table 5; CLSI M27-A3 with modifications, Lambert–Pearson plot; ATCC 22019
In short: as §1

Candida auris = experiment: MIC, broth microdilution, Candida auris; type: cell-based; conditions: Table 5; CLSI M27-A3 with modifications, Lambert–Pearson plot; DSMZ-No. 21092
In short: as §1

C[C@@H]1[C@H](O)[C@@H](C)/C=C/C=C/C=C/C=C/C=C/C=C/C=C/[C@H](O[C@@H]2O[C@H](C)[C@@H](O)[C@H](N)[C@@H]2O)C[C@@H]2O[C@](O)(C[C@@H](O)C[C@@H](O)[C@H](O)CC[C@@H](O)C[C@@H](O)CC(=O)O[C@H]1C)C[C@H](O)[C@H]2C(=O)O [amphotericin B]
MIC (Trichophyton rubrum): 0.125 µg/mL (≈ 0.135 µM)

CC1(C)S[C@@H]2[C@H](NC(=O)[C@H](N)c3ccccc3)C(=O)N2[C@H]1C(=O)O [ampicillin]
MIC (Escherichia coli): 0.195 µg/mL (≈ 0.559 µM)

OC(Cn1cncn1)(Cn1cncn1)c1ccc(F)cc1F [fluconazole]
MIC (Candida albicans [1]; against Candida albicans): 8 to 16 µg/mL

SRSELIVHQRLF-NH2 [Cm-p5]
MIC C. albicans (Candida albicans [2]): 10 µg/mL
MIC Listeria monocytogenes (Listeria monocytogenes): >100 µg/mL
MIC Pseudomonas aeruginosa (Pseudomonas aeruginosa): >100 µg/mL
hemolytic activity (human erythrocytes): nonhemolytic
toxicity against a mammalian cell line (mammalian cell line): did not exhibit any toxicity
MIC (Candida albicans [1]; against C. albicans, native peptide): 10 µg/mL
fungistatic action, concentration range (Candida albicans [1]; against Candida albicans): 10 to 40 µg/mL
hemolytic activity (rabbit erythrocytes): nonhemolytic
MIC C. parapsilosis (Candida parapsilosis): 32 µg/mL
MIC C. auris (Candida auris): 11 µg/mL
